Here are results for 28 compounds from ChEMBL document CHEMBL4765486, “Novel Nonsecosteroidal Vitamin D Receptor Modulator Combined with Gemcitabine Enhances Pancreatic Cancer Therapy through Remodeling of the Tumor Microenvironment” (J Med Chem, 2021).

Structures are written as SMILES. Active and inactive are the calls of the source.

Test [1] concerns the target T1, Vitamin D3 receptor (Homo sapiens) (UniProt P11473).
T1 sequence (whole entry): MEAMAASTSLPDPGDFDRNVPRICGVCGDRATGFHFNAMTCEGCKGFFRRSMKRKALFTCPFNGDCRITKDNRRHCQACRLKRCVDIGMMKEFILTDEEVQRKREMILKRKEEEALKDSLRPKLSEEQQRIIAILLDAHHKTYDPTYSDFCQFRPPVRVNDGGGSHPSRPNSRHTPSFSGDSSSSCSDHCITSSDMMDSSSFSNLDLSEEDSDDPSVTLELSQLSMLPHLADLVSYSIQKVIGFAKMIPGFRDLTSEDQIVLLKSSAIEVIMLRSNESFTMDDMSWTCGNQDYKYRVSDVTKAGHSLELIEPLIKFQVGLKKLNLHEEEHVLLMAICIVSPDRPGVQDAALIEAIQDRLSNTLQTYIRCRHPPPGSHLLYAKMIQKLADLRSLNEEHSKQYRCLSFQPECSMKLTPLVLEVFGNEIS
As to the kind of experiment: Binding affinity to VDR (unknown origin) at 1 uM by fluorescence polarization assay relative to calcipotriol. In outline:
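PolarScreen VDR competitor fluorescence polarization assay with compounds at 1 μM in triplicate. Read-out used 535 nm excitation and 590 nm emission filters.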

Test [2] concerns LTC-14. As to the kind of experiment: Inhibition of rat LTC-14 cells activation assessed decrease in TGF-beta1 induced collagen 1 protein expression at 0.5 uM incubated for 24 hrs by Western blot analysis. It is filed as functional, cell-based. The procedure, abridged: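 LTC-14 cells were treated for 24 h with compound (0.5 μM) plus TGF-β1 (0.5 ng/mL in the text, 5 ng/mL in the methods). Lysates were run on 10% SDS-PAGE, transferred to PVDF and probed with rabbit anti-collagen I, with β-actin as reference. Bands were quantified by densitometry versus TGF-β1 alone.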

Test [3] relates to LTC-14. As to the kind of experiment: Inhibition of rat LTC-14 cells activation assessed decrease in TGF-beta1 induced Acta2 mRNA expression at 0.5 uM incubated for 24 hrs by q-PCR analysis. It is filed as functional, cell-based. In outline: (§1)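 Immortalized rat PSC line LTC-14, about 1×10^5 cells per well, was grown 24 h at 37 °C in 5% CO2. Cells then received compound (0.5 μM) plus TGF-β1 for 24 h; TGF-β1 is stated as 0.5 ng/mL in the text and 5 ng/mL in the methods. Col1a1 and Acta2 mRNA were measured by RT-qPCR. Mean ± SD versus TGF-β1 alone.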

For test [4], the system named is LTC-14. As to the kind of experiment: Inhibition of rat LTC-14 cell activation assessed decrease in TGF-beta1 induced Colla1 mRNA expression at 0.5 uM incubated for 24 hrs by q-PCR analysis. The test is classed as functional. In outline: as §1
The nature of test [5]: Cytotoxicity against rat LTC-14 cells assessed as reduction in cell proliferation incubated for 24 hrs by MTT assay. Conditions: LTC-14, 24 h. It is filed as cell-based.

Turning to `CCN(CC)CCNC(=O)c1cc(C(CC)(CC)c2ccc(OCCCC(O)(CC)CC)c(C)c2)cn1CC`, the RBA in test [1] amounted to 31%. In addition, the inhibition entry in the test with LTC-14 [2], with LTC-14 [3] and with LTC-14 [4] was “Active” each time. For the same compound, the IC50 in test [5] was over 10 µM.
`CCN(CC)CCCNC(=O)c1ccc(C(CC)(CC)c2ccc(OCCCCC(O)(CC)CC)c(C)c2)n1CC`: the RBA result in test [1] was “inactive”. Besides, the inhibition result in the test on LTC-14 [2], in the test on LTC-14 [3] and in the test with LTC-14 [4] was “Active” in each case. The IC50 in test [5] was over 10 µM.
Regarding `CCN(CC)CCCNC(=O)c1ccc(C(CC)(CC)c2ccc(OCC(O)c3ccccc3)c(C)c2)n1CC` (stereo not given), in test [1] (filed as agonist), the RBA was 75%. Besides, the inhibition entry with LTC-14 [2], with LTC-14 [3] and in the test on LTC-14 [4] was “Active” throughout. For the same compound, the IC50 in test [5] was over 10 µM.
Regarding `CCn1c(C(=O)NCCCN2CCN(C)CC2)ccc1C(CC)(CC)c1ccc(OCCC(C)(C)O)c(C)c1`, the RBA in test [1] (filed as agonist) worked out at 54%. In addition, the inhibition entry with LTC-14 [2], in the test with LTC-14 [3] and in the test on LTC-14 [4] was “Active” throughout. Moreover, in test [5], the IC50 is over 10 µM.
As to `CCn1c(C(=O)NCCN2CCOCC2)ccc1C(CC)(CC)c1ccc(OCCC(C)(C)O)c(C)c1`, the RBA in test [1] was 18%. Also, the inhibition entry with LTC-14 [2], with LTC-14 [3] and with LTC-14 [4] was “Active” throughout. For the same compound, the IC50 in test [5] was over 10 µM.
As for `CCN(CC)CCCNC(=O)c1cc(C(CC)(CC)c2ccc(OCCC(C)(C)O)c(C)c2)cn1CC`, in test [1] (filed as agonist), the RBA stood at 67%. For the same compound, the inhibition result with LTC-14 [2], in the test with LTC-14 [3] and in the test with LTC-14 [4] was “Active” throughout. In test [5], the IC50 was over 10 µM.
`CCC(O)COc1ccc(C(CC)(CC)c2cc(C(=O)NCCCN(CC)CC)n(CC)c2)cc1C` (stereo not given): the RBA in test [1] (filed as agonist) came to 64%. Also, the inhibition entry in the test on LTC-14 [2], with LTC-14 [3] and in the test on LTC-14 [4] was “Active” in each case. Besides, the half-inhibitory concentration (IC50) in test [5] was over 10 µM.
On to `CCN(CC)CCCNC(=O)c1cc(C(CC)(CC)c2ccc(OCC(C)O)c(C)c2)cn1CC` (stereo not given), for which the RBA in test [1] (filed as agonist) amounted to 78%. In addition, the inhibition entry with LTC-14 [2], in the test on LTC-14 [3] and in the test with LTC-14 [4] was “Active” each time. In addition, the IC50 in test [5] was over 10 µM.
With `CCN(CC)CCCNC(=O)c1cc(C(CC)(CC)c2ccc(OCCC(O)(CC)CC)c(C)c2)cn1CC`, the RBA in test [1] (filed as agonist) came out at 51%. Moreover, the inhibition result in the test on LTC-14 [2], in the test with LTC-14 [3] and with LTC-14 [4] was “Active” in each case. In addition, in test [5], the IC50 is over 10 µM.
On to `CCN(CC)CCCNC(=O)c1cc(C(CC)(CC)c2ccc(OCCCCC(C)(C)O)c(C)c2)cn1CC`, for which, in test [1], the RBA is 33%. For the same compound, the inhibition entry in the test on LTC-14 [2], in the test with LTC-14 [3] and with LTC-14 [4] was “Active” in each case. The IC50 in test [5] was over 10 µM.
For `CCn1c(C(=O)NCC2CCCO2)ccc1C(CC)(CC)c1ccc(OCCC(C)(C)O)c(C)c1` (stereo not given), the RBA in test [1] (filed as agonist) stood at 59%. In addition, the inhibition entry in the test on LTC-14 [2], in the test with LTC-14 [3] and with LTC-14 [4] was “Active” throughout. Besides, in test [5], the IC50 is over 10 µM.
For the compound `CCN(CC)CCCNC(=O)c1cc(C(CC)(CC)c2ccc(OCCCCCC(O)(CC)CC)c(C)c2)cn1CC`, the RBA in test [1] was 32%. Further, the inhibition result in the test on LTC-14 [2], in the test on LTC-14 [3] and in the test on LTC-14 [4] was “Active” in each case. Also, in test [5], the IC50 is over 10 µM.
Take `CCn1cc(C(CC)(CC)c2ccc(OCC(C)O)c(C)c2)cc1C(=O)NCC1CCOCC1` (stereo not given): the RBA in test [1] (filed as agonist) was 67%. In addition, the inhibition result in the test on LTC-14 [2], with LTC-14 [3] and with LTC-14 [4] was “Active” in each case. Moreover, in test [5], the IC50 is over 10 µM.
Consider `CCN(CC)CCCNC(=O)c1cc(C(CC)(CC)c2ccc(OCCCCC(O)(CC)CC)c(C)c2)cn1CC`, for which the RBA in test [1] was found to be 27%. The inhibition entry in the test on LTC-14 [2], with LTC-14 [3] and in the test on LTC-14 [4] was “Active” each time. Also, in test [5], the half-inhibitory concentration (IC50) was over 10 µM.
On to `CCN(CC)CCNC(=O)c1cc(C(CC)(CC)c2ccc(OCC(C)O)c(C)c2)cn1CC` (stereo not given), for which the RBA result in test [1] was “inactive”. In addition, the inhibition result with LTC-14 [2], in the test on LTC-14 [3] and in the test on LTC-14 [4] was “Active” in each case. Further, the half-maximal inhibitory concentration (IC50) in test [5] was over 10 µM.
`CCN(CC)CCCNC(=O)c1cc(C(CC)(CC)c2ccc(OCCCC(C)(C)O)c(C)c2)cn1CC`: the RBA in test [1] was determined as 24%. For the same compound, the inhibition entry in the test on LTC-14 [2], in the test on LTC-14 [3] and in the test with LTC-14 [4] was “Active” in each case. Further, the IC50 in test [5] is over 10 µM.
Take `CCN(CC)CCNC(=O)c1ccc(C(CC)(CC)c2ccc(OCCCC(O)(CC)CC)c(C)c2)n1CC`: in test [1], the RBA worked out at 38%. The inhibition result in the test on LTC-14 [2], in the test on LTC-14 [3] and with LTC-14 [4] was “Active” throughout. The IC50 in test [5] is over 10 µM.
Consider `CCC(O)COc1ccc(C(CC)(CC)c2ccc(C(=O)NCCCN(CC)CC)n2CC)cc1C` (stereo not given), for which the RBA in test [1] is 28%. Also, the inhibition entry with LTC-14 [2], with LTC-14 [3] and in the test with LTC-14 [4] was “Active” each time. The half-inhibitory concentration (IC50) in test [5] was over 10 µM.
As to `CCn1cc(C(CC)(CC)c2ccc(OCC(C)O)c(C)c2)cc1C(=O)NCCCN1CCOCC1` (stereo not given), the RBA in test [1] (filed as agonist) was determined as 71%. Besides, the inhibition entry in the test with LTC-14 [2], in the test on LTC-14 [3] and in the test on LTC-14 [4] was “Active” in each case. The half-maximal inhibitory concentration (IC50) in test [5] was over 10 µM.
With `CCN(CC)CCCNC(=O)c1cc(C(CC)(CC)c2ccc(OCCCC(O)(CC)CC)c(C)c2)cn1CC`, the RBA in test [1] (filed as agonist) was found to be 46%. Also, the inhibition entry with LTC-14 [2], with LTC-14 [3] and with LTC-14 [4] was “Active” each time. Besides, in test [5], the half-maximal inhibitory concentration (IC50) is over 10 µM.
`CCN(CC)CCCNC(=O)c1ccc(C(CC)(CC)c2ccc(OCCCCCC(C)(C)O)c(C)c2)n1CC`: the RBA in test [1] came out at 20%. Further, the inhibition result in the test with LTC-14 [2], with LTC-14 [3] and in the test on LTC-14 [4] was “Active” throughout. Moreover, in test [5], the IC50 was over 10 µM.
`CCN(CC)CCCNC(=O)c1ccc(C(CC)(CC)c2ccc(OCCCCCC(O)(CC)CC)c(C)c2)n1CC`: the RBA in test [1] worked out at 33%. Moreover, the inhibition entry in the test on LTC-14 [2], with LTC-14 [3] and in the test on LTC-14 [4] was “Active” throughout. In addition, in test [5], the concentration for half-maximal inhibition (IC50) was over 10 µM.
Regarding `CCN(CC)CCCNC(=O)c1cc(C(CC)(CC)c2ccc(OCC(O)C3CC3)c(C)c2)cn1CC` (stereo not given), the RBA in test [1] (filed as agonist) turned out to be 40%. Also, the inhibition entry with LTC-14 [2], in the test on LTC-14 [3] and in the test on LTC-14 [4] was “Active” in each case. For the same compound, in test [5], the IC50 is over 10 µM.
`CCN(CC)CCCNC(=O)c1ccc(C(CC)(CC)c2ccc(OCCCC(C)(C)O)c(C)c2)n1CC`: the RBA in test [1] turned out to be 33%. The inhibition entry with LTC-14 [2], in the test with LTC-14 [3] and in the test on LTC-14 [4] was “Active” throughout. Also, the IC50 in test [5] is over 10 µM.
As to `CCn1cc(C(CC)(CC)c2ccc(OCC(C)O)c(C)c2)cc1C(=O)NCCN1CCOCC1` (stereo not given), in test [1], the RBA was found to be 36%. Further, the inhibition entry in the test with LTC-14 [2], in the test on LTC-14 [3] and with LTC-14 [4] was “Active” throughout. Also, in test [5], the IC50 was over 10 µM.
As to `CCn1cc(C(CC)(CC)c2ccc(OCC(C)O)c(C)c2)cc1C(=O)NCCN(C)C` (stereo not given), the RBA in test [1] (filed as agonist) is 70%. The inhibition result in the test with LTC-14 [2], in the test with LTC-14 [3] and in the test on LTC-14 [4] was “Active” in each case. Further, the IC50 in test [5] was over 10 µM.
As for `CCN(CC)CCNC(=O)c1cc(C(CC)(CC)c2ccc(OCCC(O)(CC)CC)c(C)c2)cn1CC`, the RBA in test [1] (filed as agonist) is 80%. The inhibition entry in the test on LTC-14 [2], with LTC-14 [3] and with LTC-14 [4] was “Active” in each case. In addition, in test [5], the IC50 is over 10 µM.
Turning to `CCn1cc(C(CC)(CC)c2ccc(OCC(C)O)c(C)c2)cc1C(=O)NCC1CCCO1` (stereo not given), the RBA in test [1] (filed as agonist) stood at 60%. In addition, the inhibition entry with LTC-14 [2], in the test on LTC-14 [3] and in the test with LTC-14 [4] was “Active” in each case. Moreover, in test [5], the IC50 is over 10 µM.
